# From article PMC9176367 (Journal of medicinal chemistry, 2022)
# Experiments:
# [1] = system: MRGPRX1; settings: NIH MLPCN; cited from earlier work
# [2] = target: T1, human MRGPRX1 (Homo sapiens, UniProt Q96LB2); format: cell-based; settings: MRGPRX1 PAM potency
# Outline: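 Stable human MRGPRX1 HEK293 cells seeded at 25,000/well and grown 2 days. Loaded with 2 μM Fluo-4 AM plus 1% Trypan Red in HBSS for 50 min at 37°C, then 10 min at room temperature. Serial HBSS dilutions of test compound added with EC20 BAM8–22; FLIPR read for 2 min as max–min fluorescence. […] Mean ± SEM, ≥3 experiments in quadruplicate.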
# [3] = Metabolite identification in human liver microsomes; format: in vitro ADME; settings: 60 min
# [4] = system: humanized MRGPRX1 mice; assay: Sciatic nerve chronic constriction injury; format: in vivo; settings: 100 mg/kg, po
# Outline: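 Humanized MRGPRX1 mice of both sexes (2–3 months, 20–30 g) under 2% isoflurane; left sciatic nerve loosely ligated with three sutures proximal to the branching point. Test compound given at 100 mg/kg po, vehicle as control. Hargreaves heat paw withdrawal latency measured before and after dosing on days 12 and 26 post-CCI (n=4–5/group). Two-way mixed-model ANOVA with Bonferroni; mean + SD.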
# [5] = system: humanized MRGPRX1 mice; format: in vivo; settings: 100 mg/kg oral, 0–1 hour post-drug
# [6] = In vivo pharmacokinetics in mice after oral administration; settings: for Kp: male, CD-1, mouse, po, 100 mg/kg, Tissue-to-plasma ratio (by AUC)
# Outline: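 Male CD1 mice (25–30 g, n=3) dosed by oral gavage at 100 mg/kg in 5% dimethylacetamide/10% Cremophor EL/10% Tween80/25% PEG400/50% water. Killed at 0.25–6 h; cardiac blood taken to plasma, spinal cord and brain flash-frozen. Acetonitrile extraction with losartan internal standard, then LC/MS/MS. Calibration 0.01–10 nmol/mL in naïve matrix, 1/x-weighted linear regression.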
# [7] = target: hERG channel (Homo sapiens, UniProt Q12809); assay: hERG channel in Eurofins Cerep SafetyScreen 44; settings: at 10 μM
# Chain of hERG channel (Q12809 whole entry): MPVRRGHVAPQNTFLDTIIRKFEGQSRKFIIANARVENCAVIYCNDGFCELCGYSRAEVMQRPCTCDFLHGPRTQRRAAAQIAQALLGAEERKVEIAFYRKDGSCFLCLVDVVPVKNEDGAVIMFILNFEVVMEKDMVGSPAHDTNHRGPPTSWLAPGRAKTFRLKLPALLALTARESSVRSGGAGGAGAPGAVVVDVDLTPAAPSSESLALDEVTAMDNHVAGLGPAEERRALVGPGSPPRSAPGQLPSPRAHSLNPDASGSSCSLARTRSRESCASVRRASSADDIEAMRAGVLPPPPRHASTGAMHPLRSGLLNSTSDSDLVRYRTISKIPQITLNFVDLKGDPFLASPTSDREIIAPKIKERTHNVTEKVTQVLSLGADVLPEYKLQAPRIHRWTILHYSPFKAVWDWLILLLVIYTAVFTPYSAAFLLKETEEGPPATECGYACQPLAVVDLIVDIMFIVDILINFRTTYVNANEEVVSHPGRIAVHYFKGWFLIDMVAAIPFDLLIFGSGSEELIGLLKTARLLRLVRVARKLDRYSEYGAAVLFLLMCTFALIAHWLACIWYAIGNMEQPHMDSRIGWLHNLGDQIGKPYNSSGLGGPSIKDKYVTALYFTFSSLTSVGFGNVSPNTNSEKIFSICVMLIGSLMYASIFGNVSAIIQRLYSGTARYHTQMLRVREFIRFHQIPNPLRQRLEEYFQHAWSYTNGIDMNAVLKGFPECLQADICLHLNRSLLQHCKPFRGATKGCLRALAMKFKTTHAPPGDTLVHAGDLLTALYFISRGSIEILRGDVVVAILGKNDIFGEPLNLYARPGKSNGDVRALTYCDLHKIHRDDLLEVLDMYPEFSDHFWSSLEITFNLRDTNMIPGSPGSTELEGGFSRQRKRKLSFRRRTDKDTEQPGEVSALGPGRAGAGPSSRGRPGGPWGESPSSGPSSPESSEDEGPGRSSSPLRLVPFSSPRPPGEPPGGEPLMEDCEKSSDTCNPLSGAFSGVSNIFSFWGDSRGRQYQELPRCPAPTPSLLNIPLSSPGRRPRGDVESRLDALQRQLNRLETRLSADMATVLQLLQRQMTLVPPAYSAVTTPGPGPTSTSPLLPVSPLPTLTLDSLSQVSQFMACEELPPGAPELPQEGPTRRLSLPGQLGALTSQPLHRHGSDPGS
# [8] = target: T1, human MRGPRX1; assay: MRGPRX1 intrinsic agonist activity in the absence of BAM8–22; format: cell-based; settings: at concentrations up to 100 μM in the absence of BAM8–22
# Outline: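 Same stable human MRGPRX1 HEK293 FLIPR format: 25,000 cells/well for 2 days, then 2 μM Fluo-4 AM with 1% Trypan Red in HBSS for 50 min at 37°C and 10 min at room temperature. Serially diluted test compound added in HBSS alone, with HBSS as negative control and BAM8–22 as positive control. Max–min fluorescence recorded over 2 min.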
# [9] = system: panel of 44 selected targets (Eurofins Cerep SafetyScreen 44); assay: Off-target panel of 44 selected targets; settings: at 10 μM
# [10] = system: naïve MRGPRX1 mice; assay: Rotarod test in naïve MRGPRX1 mice; format: in vivo; settings: 100 mg/kg, po, vs vehicle-treated group and pre-treatment values
# [11] = target: T2, MRGPRX2 (Homo sapiens, UniProt Q96LB1); format: cell-based
# T2 sequence (Q96LB1 1-330): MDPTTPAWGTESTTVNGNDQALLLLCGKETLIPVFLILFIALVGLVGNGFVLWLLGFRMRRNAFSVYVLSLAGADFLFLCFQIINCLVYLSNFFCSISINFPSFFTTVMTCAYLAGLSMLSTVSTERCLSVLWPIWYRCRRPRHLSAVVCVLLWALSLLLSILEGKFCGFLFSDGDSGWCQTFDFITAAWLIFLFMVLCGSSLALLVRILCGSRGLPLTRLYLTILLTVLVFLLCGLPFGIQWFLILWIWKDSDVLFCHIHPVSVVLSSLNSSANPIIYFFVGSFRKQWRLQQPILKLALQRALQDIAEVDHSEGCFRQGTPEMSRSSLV
# [12] = system: naïve MRGPRX1 mice; assay: Open field test in naïve MRGPRX1 mice; format: in vivo; settings: 100 mg/kg, po, compared to pre-drug
# [13] = system: MRGPRX1; settings: cited from earlier work
# [14] = spinal cord, 100 mg/kg po (table)
# T1 sequence (Q96LB2 whole entry): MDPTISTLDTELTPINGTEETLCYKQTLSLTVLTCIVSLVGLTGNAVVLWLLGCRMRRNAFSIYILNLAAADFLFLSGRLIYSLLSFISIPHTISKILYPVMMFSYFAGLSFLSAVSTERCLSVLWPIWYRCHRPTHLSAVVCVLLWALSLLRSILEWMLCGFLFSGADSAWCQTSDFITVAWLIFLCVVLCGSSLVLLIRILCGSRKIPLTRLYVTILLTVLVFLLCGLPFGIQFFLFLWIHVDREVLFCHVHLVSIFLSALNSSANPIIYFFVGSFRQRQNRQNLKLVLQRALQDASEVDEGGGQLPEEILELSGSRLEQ
smiles,measurement,setting,value
"Cc1ccccc1Oc1ncnc2sccc12 [Compound 1b, 4-(o-Tolyloxy)thieno[2,3-d]pyrimidine]",allosteric MRGPRX1 activator activity,[1],active allosteric MRGPRX1 activator
"Cc1sc2ncnc(Oc3ccccc3)c2c1C [Compound 1c, 5,6-Dimethyl-4-phenoxythieno[2,3-d]pyrimidine]",fold loss in potency compared to 1b,[2],4 fold
"Cc1sc2ncnc(Oc3ccccc3F)c2c1C [Compound 1f, 4-(2-Fluorophenoxy)-5,6-dimethylthieno[2,3-d]pyrimidine]",major metabolite identification,[3],insertion of an oxygen atom into the parent compound
"CC(C)(C)c1sc2ncnc(Oc3ccccc3OC(F)(F)F)c2c1-c1ccc(Cl)c(Cl)c1 [Compound 1t, 6-tert-butyl-5-(3,4-dichlorophenyl)-4-(2-(trifluoromethoxy)phenoxy)thieno[2,3-d]pyrimidine]",ipsilateral paw withdrawal latency (PWL) to radiant heat,[4]; 1 and 2 hours post-drug on day 12 post-injury,significantly increased ipsilateral PWLs from pre-drug level
same,ipsilateral paw withdrawal latency (PWL) to radiant heat,[4]; 2 hours post-drug on day 26 post-injury,significantly increased ipsilateral PWLs from pre-drug level
same,contralateral hind paw PWL,[4]; after drug treatment,no significant change of PWLs
same,itch side effects (spontaneous scratch bouts),[5],lack of spontaneous scratch bouts
same,overt adverse effects,[5]; compared to vehicle,no overt adverse effects
same,Cmax in the spinal cord relative to the EC50 value,[6]; 100 mg/kg po,more than 40 fold
same,Cmax,"[6]; brain, 100 mg/kg po",0.82 ± 0.05 nmol·h/g
same,Kp,"[6]; brain/plasma, brain, 100 mg/kg po",0.022
same,Kp,"[6]; spinal cord/plasma, spinal cord, 100 mg/kg po",0.127
same,AUC0-last,[6]; [14],13.79 ± 0.14 nmol·h/g
same,Cmax,[6]; [14],4.60 ± 0.60 nmol·h/g
same,inhibition of hERG channel,[7],more than 50%
same,intrinsic agonist activity,[8],no intrinsic agonist activity
same,inhibition of 5 of the 44 targets,[9],50−64%
same,performance on the rotarod test,[10],no difference in performance on the rotarod test
same,selectivity for MRGPRX1 over MRGPRX2,[11],at least 50 fold
same,MRGPRX2 PAM activity,"[11]; at 5 μM, in presence of EC20 concentration of C48/80",no MRGPRX2 PAM activity
same,exploratory performance in the open field test,[12],"neither compound 1t (100 mg/kg, po) nor vehicle significantly impaired exploratory performance"
"CCOc1ccccc1NC(=O)c1ccccc1NS(=O)(=O)C1CC1 [ML382, 2-[(Cyclopropylsulfonyl)amino]-N-(2-ethoxyphenyl)benzamide]",pain hypersensitivity after injury,[13]; intrathecal injection,inhibit pain hypersensitivity after injury
same,itch side effects,[13]; systemic administration,did not elicit itch side effects
